Results from ChEMBL document CHEMBL5653631, “A Potent and Selective ULK1 Inhibitor Suppresses Autophagy and Sensitizes Cancer Cells to Nutrient Stress” (iScience, 2018).
Values belong to the compound of their own block, whether it stands above or below them.

Legend:
[1] = biological target: Serine/threonine-protein kinase MRCK alpha (Homo sapiens) (UniProt Q5VT25); test: Inhibition of human recombinant MRCKa at 500 nM in presence of ATP by radiometric assay relative to control
[2] = biological target: T1, Serine/threonine-protein kinase BRSK1 (Homo sapiens) (UniProt Q8TDC3); test: Inhibition of human recombinant BRSK1 at 500 nM related to control ULK1
T1 sequence (whole entry): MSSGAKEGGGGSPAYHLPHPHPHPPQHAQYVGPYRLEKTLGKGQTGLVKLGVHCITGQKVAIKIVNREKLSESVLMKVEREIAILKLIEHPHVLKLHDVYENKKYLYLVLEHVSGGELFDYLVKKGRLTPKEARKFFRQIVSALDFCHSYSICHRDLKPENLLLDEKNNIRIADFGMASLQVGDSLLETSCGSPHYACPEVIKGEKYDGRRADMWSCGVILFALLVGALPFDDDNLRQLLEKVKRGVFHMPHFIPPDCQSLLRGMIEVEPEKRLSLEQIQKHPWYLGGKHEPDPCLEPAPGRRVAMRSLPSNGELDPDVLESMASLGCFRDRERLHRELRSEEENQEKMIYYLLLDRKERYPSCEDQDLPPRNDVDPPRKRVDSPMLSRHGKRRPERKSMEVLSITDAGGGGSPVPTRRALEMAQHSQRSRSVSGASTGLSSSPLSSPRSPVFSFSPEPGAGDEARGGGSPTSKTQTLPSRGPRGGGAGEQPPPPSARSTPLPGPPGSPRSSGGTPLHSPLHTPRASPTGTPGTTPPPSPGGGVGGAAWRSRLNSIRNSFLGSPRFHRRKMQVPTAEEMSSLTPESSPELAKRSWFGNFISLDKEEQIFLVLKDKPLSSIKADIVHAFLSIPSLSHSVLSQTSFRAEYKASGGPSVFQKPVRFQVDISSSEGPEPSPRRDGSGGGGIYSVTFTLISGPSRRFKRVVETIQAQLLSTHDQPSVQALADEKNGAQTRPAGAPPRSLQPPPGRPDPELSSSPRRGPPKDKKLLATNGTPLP
In short: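 Recombinant human kinase panel (327 kinases) run as radiometric activity assays, each kinase in duplicate at one compound concentration. Activity remaining expressed relative to vehicle control; percent inhibition taken as 100% minus % activity remaining.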

[3] = biological target: T2, Serine/threonine-protein kinase BRSK2 (Homo sapiens) (UniProt Q8IWQ3); test: Inhibition of human recombinant BRSK2 at 500 nM related to control ULK1
T2 sequence (whole entry): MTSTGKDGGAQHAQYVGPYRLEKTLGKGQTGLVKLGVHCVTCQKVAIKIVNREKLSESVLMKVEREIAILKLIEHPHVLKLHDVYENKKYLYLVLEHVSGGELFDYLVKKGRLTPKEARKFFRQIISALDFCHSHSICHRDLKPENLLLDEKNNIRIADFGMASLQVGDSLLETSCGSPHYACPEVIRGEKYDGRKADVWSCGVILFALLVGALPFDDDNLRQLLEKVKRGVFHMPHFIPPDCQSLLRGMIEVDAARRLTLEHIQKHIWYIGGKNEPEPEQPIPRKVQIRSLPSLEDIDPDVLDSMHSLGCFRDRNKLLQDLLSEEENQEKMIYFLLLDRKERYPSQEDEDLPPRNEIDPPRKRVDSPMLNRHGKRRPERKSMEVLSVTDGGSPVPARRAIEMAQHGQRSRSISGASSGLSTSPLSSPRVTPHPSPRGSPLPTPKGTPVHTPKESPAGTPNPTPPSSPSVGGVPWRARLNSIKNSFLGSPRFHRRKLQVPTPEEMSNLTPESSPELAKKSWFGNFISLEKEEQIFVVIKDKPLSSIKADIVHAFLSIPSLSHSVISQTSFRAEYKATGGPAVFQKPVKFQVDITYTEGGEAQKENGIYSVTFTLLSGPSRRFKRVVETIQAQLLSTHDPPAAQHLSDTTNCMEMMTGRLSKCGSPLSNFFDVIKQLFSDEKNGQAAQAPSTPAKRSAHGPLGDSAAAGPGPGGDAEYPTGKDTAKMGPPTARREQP

[4] = biological target: Casein kinase I isoform gamma-1 (Homo sapiens) (UniProt Q9HCP0); test: Inhibition of human recombinant CK1g1 at 500 nM related to control ULK1
[5] = biological target: Focal adhesion kinase 1 (Homo sapiens) (UniProt Q05397); test: Inhibition of human recombinant FAK at 500 nM related to control ULK1
[6] = biological target: T3, Dual specificity tyrosine-phosphorylation-regulated kinase 2 (Homo sapiens) (UniProt Q92630); test: Inhibition of human recombinant DYRK2 at 15 nM in presence of ATP by radiometric assay relative to control
T3 sequence (whole entry): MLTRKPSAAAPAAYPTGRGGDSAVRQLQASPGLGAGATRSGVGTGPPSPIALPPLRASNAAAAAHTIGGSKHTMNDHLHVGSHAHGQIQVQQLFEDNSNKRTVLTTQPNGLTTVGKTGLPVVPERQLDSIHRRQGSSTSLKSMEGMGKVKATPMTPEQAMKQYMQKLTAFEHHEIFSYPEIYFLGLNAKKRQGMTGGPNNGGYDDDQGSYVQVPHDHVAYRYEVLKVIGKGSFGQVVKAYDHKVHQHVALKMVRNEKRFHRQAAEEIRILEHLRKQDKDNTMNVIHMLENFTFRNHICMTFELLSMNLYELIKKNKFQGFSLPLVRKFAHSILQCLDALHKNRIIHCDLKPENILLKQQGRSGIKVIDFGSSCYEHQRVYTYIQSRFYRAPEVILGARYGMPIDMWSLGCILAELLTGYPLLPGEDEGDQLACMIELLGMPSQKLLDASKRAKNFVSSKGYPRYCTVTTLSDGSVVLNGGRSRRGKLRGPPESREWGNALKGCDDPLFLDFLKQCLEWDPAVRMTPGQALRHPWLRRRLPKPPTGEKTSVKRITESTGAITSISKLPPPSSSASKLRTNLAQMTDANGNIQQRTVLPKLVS

[7] = biological target: Calcium/calmodulin-dependent protein kinase type II subunit alpha (Homo sapiens) (UniProt Q9UQM7); test: Inhibition of human recombinant CaMK2a at 40 nM in presence of ATP by radiometric assay relative to control
[8] = biological target: Cyclin-dependent kinase 5 (Homo sapiens) (UniProt Q00535); test: Inhibition of human recombinant CDK5 at 40 nM in presence of ATP by radiometric assay relative to control
[9] = biological target: Serine/threonine-protein kinase 25 (Homo sapiens) (UniProt O00506); test: Inhibition of human recombinant YSK1 at 40 nM in presence of ATP by radiometric assay relative to control
[10] = biological target: Mitogen-activated protein kinase kinase kinase 9 (Homo sapiens) (UniProt P80192); test: Inhibition of human recombinant MLK1 at 40 nM related to control ULK1
Sequence of Mitogen-activated protein kinase kinase kinase 9 (Homo sapiens) (P80192 whole entry, looked up): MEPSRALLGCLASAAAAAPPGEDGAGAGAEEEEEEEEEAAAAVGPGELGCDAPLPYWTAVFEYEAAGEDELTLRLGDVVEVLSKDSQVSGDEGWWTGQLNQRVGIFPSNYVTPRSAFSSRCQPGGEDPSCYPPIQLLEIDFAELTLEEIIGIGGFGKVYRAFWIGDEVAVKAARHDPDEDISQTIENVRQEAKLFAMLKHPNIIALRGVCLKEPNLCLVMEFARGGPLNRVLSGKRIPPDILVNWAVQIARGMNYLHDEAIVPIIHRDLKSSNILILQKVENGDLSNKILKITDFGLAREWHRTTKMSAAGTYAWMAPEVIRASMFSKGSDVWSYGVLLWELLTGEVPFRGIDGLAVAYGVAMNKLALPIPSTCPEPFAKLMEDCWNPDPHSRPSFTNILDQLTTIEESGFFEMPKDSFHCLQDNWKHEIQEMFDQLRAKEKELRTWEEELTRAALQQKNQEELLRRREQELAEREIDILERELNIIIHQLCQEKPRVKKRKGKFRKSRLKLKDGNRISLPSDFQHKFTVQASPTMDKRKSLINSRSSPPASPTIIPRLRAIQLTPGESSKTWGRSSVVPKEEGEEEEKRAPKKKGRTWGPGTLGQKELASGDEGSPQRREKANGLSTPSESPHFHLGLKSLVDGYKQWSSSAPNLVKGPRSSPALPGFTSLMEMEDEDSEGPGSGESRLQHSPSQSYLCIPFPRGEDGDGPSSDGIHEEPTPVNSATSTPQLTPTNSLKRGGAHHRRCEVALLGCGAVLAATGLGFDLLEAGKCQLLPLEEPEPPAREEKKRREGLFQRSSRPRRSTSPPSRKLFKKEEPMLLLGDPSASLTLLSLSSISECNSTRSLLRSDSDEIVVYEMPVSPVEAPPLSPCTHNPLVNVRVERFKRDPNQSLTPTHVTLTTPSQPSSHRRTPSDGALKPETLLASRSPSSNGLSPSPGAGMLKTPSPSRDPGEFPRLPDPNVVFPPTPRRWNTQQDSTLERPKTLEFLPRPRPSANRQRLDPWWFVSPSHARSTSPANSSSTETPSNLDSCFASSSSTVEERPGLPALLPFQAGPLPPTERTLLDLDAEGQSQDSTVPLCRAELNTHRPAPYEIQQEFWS

Sequence of Casein kinase I isoform gamma-1 (Homo sapiens) (Q9HCP0 whole entry, looked up, canonical isoform): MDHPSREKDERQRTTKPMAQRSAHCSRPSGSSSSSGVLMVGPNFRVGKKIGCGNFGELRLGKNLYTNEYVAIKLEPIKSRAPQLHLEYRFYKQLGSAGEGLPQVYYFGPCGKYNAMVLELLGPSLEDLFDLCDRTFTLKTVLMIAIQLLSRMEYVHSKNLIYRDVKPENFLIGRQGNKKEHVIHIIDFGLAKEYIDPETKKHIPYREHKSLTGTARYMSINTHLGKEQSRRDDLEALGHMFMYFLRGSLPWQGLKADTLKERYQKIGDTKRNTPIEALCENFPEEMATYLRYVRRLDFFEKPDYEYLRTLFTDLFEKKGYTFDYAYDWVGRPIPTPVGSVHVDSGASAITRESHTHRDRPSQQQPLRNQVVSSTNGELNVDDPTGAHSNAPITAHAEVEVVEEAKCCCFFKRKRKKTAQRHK
Sequence of Serine/threonine-protein kinase 25 (Homo sapiens) (O00506 whole entry, looked up): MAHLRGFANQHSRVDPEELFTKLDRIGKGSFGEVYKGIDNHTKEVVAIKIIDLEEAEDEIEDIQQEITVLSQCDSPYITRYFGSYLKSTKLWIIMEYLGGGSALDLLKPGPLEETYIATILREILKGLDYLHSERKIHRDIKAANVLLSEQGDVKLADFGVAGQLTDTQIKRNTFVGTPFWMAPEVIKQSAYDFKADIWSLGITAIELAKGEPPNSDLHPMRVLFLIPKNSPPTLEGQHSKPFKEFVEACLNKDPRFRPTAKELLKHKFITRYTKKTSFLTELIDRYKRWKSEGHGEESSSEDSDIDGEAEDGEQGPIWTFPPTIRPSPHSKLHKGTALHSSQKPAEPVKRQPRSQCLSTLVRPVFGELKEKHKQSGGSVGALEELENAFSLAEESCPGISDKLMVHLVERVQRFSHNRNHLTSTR
Sequence of Focal adhesion kinase 1 (Homo sapiens) (Q05397 2-1052 limits assumed): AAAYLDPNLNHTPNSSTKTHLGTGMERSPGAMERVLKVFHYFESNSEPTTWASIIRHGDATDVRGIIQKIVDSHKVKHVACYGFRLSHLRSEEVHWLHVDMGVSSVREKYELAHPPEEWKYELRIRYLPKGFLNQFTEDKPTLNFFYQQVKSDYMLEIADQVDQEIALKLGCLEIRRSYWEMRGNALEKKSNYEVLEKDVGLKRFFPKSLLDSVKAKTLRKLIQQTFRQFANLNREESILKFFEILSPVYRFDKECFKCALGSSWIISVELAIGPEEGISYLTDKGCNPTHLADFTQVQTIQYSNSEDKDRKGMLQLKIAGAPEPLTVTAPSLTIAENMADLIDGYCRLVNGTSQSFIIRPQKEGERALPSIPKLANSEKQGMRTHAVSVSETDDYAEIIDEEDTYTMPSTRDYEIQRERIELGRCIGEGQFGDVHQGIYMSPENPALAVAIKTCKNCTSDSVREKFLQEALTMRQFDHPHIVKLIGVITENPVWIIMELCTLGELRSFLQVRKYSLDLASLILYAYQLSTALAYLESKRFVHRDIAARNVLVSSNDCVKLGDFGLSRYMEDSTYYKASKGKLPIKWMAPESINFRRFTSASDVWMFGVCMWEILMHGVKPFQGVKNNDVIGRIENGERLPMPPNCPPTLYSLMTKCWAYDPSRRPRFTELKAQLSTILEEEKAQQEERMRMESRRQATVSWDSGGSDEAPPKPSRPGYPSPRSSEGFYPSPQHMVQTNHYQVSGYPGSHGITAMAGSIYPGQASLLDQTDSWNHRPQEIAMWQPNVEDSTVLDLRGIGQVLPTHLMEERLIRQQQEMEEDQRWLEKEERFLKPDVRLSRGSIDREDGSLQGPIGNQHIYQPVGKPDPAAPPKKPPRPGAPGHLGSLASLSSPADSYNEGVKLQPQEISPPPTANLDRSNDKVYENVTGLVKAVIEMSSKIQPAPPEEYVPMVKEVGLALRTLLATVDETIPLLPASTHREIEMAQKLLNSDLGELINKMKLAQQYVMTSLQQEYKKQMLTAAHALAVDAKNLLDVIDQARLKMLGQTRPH
Sequence of Cyclin-dependent kinase 5 (Homo sapiens) (Q00535 whole entry, looked up): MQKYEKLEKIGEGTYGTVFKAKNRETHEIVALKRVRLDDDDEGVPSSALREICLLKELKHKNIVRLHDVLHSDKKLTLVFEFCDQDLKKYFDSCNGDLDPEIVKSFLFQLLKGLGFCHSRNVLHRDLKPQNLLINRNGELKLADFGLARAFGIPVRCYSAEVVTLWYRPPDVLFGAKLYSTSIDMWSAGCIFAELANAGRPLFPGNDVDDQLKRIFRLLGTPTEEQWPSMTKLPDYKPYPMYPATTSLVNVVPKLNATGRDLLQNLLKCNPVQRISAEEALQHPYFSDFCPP
Sequence of Serine/threonine-protein kinase MRCK alpha (Homo sapiens) (Q5VT25 whole entry): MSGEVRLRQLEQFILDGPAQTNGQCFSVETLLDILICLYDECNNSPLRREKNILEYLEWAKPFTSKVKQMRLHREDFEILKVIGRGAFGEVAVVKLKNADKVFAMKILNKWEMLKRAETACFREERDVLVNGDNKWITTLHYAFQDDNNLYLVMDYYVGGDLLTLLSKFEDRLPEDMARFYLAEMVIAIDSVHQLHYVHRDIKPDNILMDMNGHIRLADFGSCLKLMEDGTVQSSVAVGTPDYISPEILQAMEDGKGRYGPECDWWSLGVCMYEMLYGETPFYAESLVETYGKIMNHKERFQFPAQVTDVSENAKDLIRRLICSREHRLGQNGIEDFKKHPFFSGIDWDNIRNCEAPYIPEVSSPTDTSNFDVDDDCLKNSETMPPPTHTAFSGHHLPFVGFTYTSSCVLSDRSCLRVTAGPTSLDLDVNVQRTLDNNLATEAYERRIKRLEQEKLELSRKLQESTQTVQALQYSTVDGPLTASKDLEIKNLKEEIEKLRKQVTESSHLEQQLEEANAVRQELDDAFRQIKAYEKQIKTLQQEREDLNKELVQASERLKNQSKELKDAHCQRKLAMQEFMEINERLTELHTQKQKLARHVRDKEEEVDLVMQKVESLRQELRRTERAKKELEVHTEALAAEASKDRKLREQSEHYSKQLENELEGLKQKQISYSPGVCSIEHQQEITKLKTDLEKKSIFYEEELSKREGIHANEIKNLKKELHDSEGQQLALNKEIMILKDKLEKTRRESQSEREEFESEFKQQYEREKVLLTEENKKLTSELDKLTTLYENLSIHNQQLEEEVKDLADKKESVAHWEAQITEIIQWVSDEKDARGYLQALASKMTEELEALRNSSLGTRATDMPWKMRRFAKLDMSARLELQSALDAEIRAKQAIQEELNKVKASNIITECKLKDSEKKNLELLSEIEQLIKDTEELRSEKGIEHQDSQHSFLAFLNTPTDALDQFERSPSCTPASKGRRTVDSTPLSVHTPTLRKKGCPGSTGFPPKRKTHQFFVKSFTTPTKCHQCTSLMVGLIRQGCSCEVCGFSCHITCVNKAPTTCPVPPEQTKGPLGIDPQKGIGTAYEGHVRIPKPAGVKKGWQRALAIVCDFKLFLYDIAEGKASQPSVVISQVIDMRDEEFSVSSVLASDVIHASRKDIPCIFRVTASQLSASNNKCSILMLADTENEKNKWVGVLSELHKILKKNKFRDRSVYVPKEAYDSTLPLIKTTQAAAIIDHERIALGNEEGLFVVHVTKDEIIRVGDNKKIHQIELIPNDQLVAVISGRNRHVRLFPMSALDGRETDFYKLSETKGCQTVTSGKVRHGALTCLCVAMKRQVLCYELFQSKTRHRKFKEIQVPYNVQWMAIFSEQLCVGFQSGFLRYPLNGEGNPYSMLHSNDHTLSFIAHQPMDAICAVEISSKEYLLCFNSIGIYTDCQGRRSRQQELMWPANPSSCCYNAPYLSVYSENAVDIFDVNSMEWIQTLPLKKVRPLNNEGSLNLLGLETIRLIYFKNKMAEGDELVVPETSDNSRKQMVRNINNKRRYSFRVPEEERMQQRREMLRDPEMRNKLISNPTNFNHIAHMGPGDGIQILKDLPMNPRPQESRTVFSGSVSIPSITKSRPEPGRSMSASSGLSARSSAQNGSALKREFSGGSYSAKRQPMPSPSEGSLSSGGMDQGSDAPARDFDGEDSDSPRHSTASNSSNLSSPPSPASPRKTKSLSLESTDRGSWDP

inhibition [1]: 7%
fold change (FC) [2]: 0.03
fold change (FC) [3]: 0.04
fold change (FC) [4]: 0
fold change (FC) [5]: 0.96
Structure (SMILES): CNC(=O)c1ccccc1Oc1nc(Nc2cc(OC)c(OC)c(OC)c2)ncc1Br

inhibition [6]: 8%
Structure (SMILES): CC(C)[C@H](NC(=O)c1cc(-c2cnn3cc(-c4ccc(OCCN5CCCCC5)cc4)cnc23)cs1)C(F)(F)F

inhibition [7]: 0%
inhibition [8]: 47%
inhibition [9]: 0%
fold change (FC) [10]: 0.1
Structure (SMILES): O=C(N[C@@H](C1CC1)C(F)(F)F)c1cc(-c2cnn3cc(-c4ccc(F)cc4)cnc23)cs1
